Reference: ChEMBL document CHEMBL1275283, “Synthesis and evaluation of novel stearoyl-CoA desaturase 1 inhibitors: 1'-{6-[5-(pyridin-3-ylmethyl)-1,3,4-oxadiazol-2-yl]pyridazin-3-yl}-3,4-dihydrospiro[chromene-2,4'-piperidine] analogs” (Eur J Med Chem, 2010)
Values after ≈ are worked out from the molar mass of the structure shown. Each block holds one compound with its values, some of them ahead of it. Active and inactive are the calls of the source. No cut-off for these calls is given here.

Legend:
[1] = tested on: Mus musculus; test: Inhibition of liver SCD1 activity in po dosed db/db mouse assessed as reduction in conversion of [14C]stearic acid to [14C]oleic acid; format: functional; settings: read-out: ID50 (the source's name)
How it was run: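 Seven-week-old male db/db mice dosed by oral gavage 2 h before i.p. [14C]stearate (100 µCi/kg in saline with 2% BSA). Livers harvested 1 h later and homogenized in cold PBS. Saponified homogenate analyzed by AgNO3-TLC for the [14C]oleate/[14C]stearate ratio. ID50 is the dose giving 50% inhibition.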

[2] = Aqueous solubility of the compound at neutral JP-2 solution of pH 6.8 by HPLC analysis; format: physicochemical
How it was run: (§1)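 Solubility measured in purchased aqueous acidic JP-1 (pH 1.2) or neutral JP-2 (pH 6.8) media. Samples analyzed by HPLC, with UV peak area compared to a calibration standard of 250 µM compound in CH3CN/water 1:1. Means of at least two experiments.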

[3] = biological target: T1, Acyl-CoA desaturase 1 (Mus musculus, UniProt P13516); test: Inhibition of SCD1 in mouse microsome assessed as reduction in conversion of [14C]stearic acid to [14C]oleic acid after 30 mins; format: microsomes
T1 sequence (P13516 whole entry): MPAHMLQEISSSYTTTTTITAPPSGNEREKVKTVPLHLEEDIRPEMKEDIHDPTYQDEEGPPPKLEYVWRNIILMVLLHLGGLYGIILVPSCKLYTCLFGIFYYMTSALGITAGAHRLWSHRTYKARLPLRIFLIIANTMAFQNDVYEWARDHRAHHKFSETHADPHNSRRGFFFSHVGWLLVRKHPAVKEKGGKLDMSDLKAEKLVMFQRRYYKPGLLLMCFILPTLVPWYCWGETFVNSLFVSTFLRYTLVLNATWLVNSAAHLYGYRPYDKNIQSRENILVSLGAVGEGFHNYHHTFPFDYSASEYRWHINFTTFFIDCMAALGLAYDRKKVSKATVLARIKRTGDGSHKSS

[4] = biological target: T2, Stearoyl-CoA desaturase (Homo sapiens, UniProt O00767); test: Inhibition of SCD1 in HEK293A cell microsomes assessed as reduction in conversion of [14C]stearic acid to [14C]oleic acid after 30 mins; parameters: species or system HEK293-A, Microsome
T2 sequence (O00767 whole entry): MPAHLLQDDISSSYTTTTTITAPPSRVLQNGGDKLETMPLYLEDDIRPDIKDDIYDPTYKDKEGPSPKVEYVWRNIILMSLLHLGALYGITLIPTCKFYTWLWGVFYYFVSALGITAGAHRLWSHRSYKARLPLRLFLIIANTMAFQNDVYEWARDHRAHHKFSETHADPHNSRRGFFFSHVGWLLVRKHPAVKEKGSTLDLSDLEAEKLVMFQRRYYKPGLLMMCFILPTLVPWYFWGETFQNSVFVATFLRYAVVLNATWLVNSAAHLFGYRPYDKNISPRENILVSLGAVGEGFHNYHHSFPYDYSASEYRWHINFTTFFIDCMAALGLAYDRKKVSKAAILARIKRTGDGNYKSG

[5] = Aqueous solubility of the compound at acidic JP-1 solution of pH 1.2 by HPLC analysis; format: physicochemical; how it was run: as §1
[6] = biological target: T2, Stearoyl-CoA desaturase; test: Inhibition of human SCD1
How it was run: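 Microsomes from 293A cells as the human SCD1 source, preincubated with compound for 10 min at room temperature. Reaction run 60 min at 37 °C in pH 7.4 phosphate buffer with ATP 1 mM, NADH 1.25 mM, CoA and [14C] stearate. Product saponified and separated on AgNO3-TLC. Activity is the [14C] oleate/stearate ratio. IC50 by linear regression; mean of ≥2 experiments.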

[7] = biological target: T2, Stearoyl-CoA desaturase; test: Inhibition of human SCD1 expressed in HEK293A cells assessed as reduction in conversion of [14C]stearic acid to [14C]oleic acid after 30 mins; format: cell-based, HEK293-A
How it was run: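 293A cells stably expressing human SCD1 (G418-selected) grown to confluence in DMEM + 10% FBS. Cells preincubated with compound 30 min, then given 0.1 µCi [14C]stearate for 4 h. Lipids saponified in KOH, separated by AgNO3-TLC, and the [14C]oleate/[14C]stearate ratio used as activity. IC50 derived from this read-out.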

[8] = tested on: Mus musculus; test: Inhibition of delta-(9)-desaturase in C57BL/6J mouse assessed as reduction in plasma desaturation index (C18:1/C18:0) at 10 mg/kg, po QD for 7 days measured post last dose; format: functional; settings: 168 h
How it was run: (§2)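 Nine-week-old male C57BL/6J mice on a high-carbohydrate diet (77.8 kcal% carbohydrate) for 7 days. Oral gavage once daily each evening at 0.3, 1, 3 or 10 mg/kg in propylene glycol/Tween 80 (4/1); n = 4. Serum taken the morning after the seventh dose, saponified in methanolic KOH and extracted with hexane. Index is oleate/stearate.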

[9] = tested on: Mus musculus; test: Toxicity in C57BL/6J mouse assessed occurrence of mild eye fissures at 3 to 10 mg/kg, po QD for 7 days measured post last dose; format: organism-based; parameters: dose 3-10 mg/kg, route oral; settings: in vivo, 168 h
[10] = biological target: Cytochrome P450 2C9 (Homo sapiens, UniProt P11712); test: Inhibition of CYP2C9; format: ADME
Chain of Cytochrome P450 2C9 (P11712 whole entry): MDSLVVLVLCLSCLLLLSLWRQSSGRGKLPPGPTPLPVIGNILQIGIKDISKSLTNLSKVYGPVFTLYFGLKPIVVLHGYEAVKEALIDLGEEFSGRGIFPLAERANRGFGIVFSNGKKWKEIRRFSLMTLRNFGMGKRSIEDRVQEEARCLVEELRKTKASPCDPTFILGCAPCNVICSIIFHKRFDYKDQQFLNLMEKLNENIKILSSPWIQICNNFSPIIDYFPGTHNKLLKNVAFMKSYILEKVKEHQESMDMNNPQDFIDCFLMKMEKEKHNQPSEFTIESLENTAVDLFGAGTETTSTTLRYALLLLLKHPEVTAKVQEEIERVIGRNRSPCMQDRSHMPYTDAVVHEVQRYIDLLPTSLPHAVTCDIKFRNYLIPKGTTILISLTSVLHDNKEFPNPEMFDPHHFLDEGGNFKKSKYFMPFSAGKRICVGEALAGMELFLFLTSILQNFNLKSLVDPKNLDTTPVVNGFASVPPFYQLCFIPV

[11] = Tmax in C57BL/6J mouse at 20 mg/kg, po; format: ADME, organism-based; parameters: dose 20 mg/kg, route oral; settings: in vivo
How it was run: (§3)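 Oral gavage via intubation tube at 20 mg/kg in propylene glycol/Tween 4:1, n = 3 C57BL/6J mice. Plasma sampled up to 8 h after dosing. Values are arithmetic means of at least two experiments.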

[12] = biological target: Cytochrome P450 2D6 (Homo sapiens, UniProt P10635); test: Inhibition of CYP2D6; format: ADME
Chain of Cytochrome P450 2D6 (P10635 whole entry): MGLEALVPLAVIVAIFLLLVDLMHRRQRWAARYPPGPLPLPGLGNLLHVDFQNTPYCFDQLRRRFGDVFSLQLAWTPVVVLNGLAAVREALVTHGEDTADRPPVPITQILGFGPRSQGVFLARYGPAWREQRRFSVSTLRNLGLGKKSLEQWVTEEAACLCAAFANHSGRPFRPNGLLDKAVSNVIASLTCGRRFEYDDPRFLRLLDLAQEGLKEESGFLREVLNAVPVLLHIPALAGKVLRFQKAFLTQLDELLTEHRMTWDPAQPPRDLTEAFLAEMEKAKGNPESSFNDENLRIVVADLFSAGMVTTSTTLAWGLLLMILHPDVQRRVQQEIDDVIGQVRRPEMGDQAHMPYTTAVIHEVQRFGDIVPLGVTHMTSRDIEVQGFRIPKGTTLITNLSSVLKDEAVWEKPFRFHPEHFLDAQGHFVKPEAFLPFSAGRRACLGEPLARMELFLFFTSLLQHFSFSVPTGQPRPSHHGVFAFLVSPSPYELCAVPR

[13] = Half life in C57BL/6J mouse at 5 mg/kg, iv; format: ADME, organism-based; parameters: dose 5 mg/kg, route intravenous; settings: in vivo
How it was run: (§4)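 Single intravenous tail-vein injection, 5 mg/kg in DMA/Tween80/saline 10:10:80, C57BL/6J mice (n = 2). Plasma collected up to 8 h post-dose. Means of at least two experiments.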

[14] = Metabolic stability of the compound in human liver microsomes after 30 mins; format: ADME, Microsome; settings: read-out: Stability
How it was run: (§5)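 Stability reported as % parent remaining after 30 min incubation with murine or human liver microsomes. Means of at least two experiments.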

[15] = tested on: Mus musculus; test: Toxicity in C57BL/6J mouse assessed as abnormalities in skin at 10 mg/kg, po QD for 7 days measured post last dose; format: organism-based; parameters: dose 10 mg/kg, route oral; settings: in vivo, 168 h
[16] = biological target: Cytochrome P450 3A4 (Homo sapiens, UniProt P08684); test: Inhibition of CYP3A4; format: ADME
Chain of Cytochrome P450 3A4 (P08684 whole entry): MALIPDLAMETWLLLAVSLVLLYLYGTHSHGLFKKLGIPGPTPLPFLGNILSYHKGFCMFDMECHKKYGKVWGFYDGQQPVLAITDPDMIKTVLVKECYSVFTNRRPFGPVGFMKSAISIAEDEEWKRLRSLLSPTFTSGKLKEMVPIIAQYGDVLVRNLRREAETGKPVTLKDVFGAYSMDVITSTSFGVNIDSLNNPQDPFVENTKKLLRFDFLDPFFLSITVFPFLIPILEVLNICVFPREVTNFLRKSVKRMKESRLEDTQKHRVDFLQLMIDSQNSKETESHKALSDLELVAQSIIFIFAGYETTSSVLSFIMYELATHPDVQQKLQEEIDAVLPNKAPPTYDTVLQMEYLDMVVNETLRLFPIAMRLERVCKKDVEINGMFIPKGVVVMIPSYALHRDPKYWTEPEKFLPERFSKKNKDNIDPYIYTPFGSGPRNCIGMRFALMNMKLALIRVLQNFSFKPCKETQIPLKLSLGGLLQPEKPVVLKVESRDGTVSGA

[17] = AUC (0 to 8 hrs) in C57BL/6J mouse at 20 mg/kg, po; format: ADME, organism-based; parameters: time < 8 hr, dose 20 mg/kg, route oral; settings: plasma; how it was run: as §3
[18] = biological target: T3, Cytochrome P450 1A2 (Homo sapiens, UniProt P05177); test: Inhibition of CYP1A2; format: ADME
T3 sequence (P05177 whole entry): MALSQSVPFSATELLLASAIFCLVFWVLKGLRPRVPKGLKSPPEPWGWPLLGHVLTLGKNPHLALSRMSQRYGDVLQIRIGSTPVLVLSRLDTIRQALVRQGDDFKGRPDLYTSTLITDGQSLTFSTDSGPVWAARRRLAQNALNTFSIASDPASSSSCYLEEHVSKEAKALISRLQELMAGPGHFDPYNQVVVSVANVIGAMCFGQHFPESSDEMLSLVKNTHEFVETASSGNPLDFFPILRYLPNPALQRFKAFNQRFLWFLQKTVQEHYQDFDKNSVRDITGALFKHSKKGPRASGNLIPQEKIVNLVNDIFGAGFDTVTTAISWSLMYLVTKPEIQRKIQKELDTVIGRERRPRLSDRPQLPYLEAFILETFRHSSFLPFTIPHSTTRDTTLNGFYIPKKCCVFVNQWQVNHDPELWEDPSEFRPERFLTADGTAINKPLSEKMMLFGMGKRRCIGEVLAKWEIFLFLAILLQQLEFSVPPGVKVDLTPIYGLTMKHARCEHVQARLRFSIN

[19] = tested on: Mus musculus; test: Inhibition of delta-(9)-desaturase in C57BL/6J mouse assessed as reduction in plasma desaturation index (C18:1/C18:0) at 1 mg/kg, po QD for 7 days measured post last dose; format: functional, organism-based; parameters: dose 1 mg/kg; how it was run: as §2
[20] = Oral bioavailability in C57BL/6J mouse at 20 mg/kg up to 8 hrs; format: ADME, organism-based; settings: in vivo
How it was run: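 Bioavailability derived from plasma exposure after oral dosing (20 mg/kg, PG/Tween 4:1 by intubation tube, n = 3) and intravenous tail-vein dosing (5 mg/kg, DMA/Tween80/saline 10:10:80, n = 2) in C57BL/6J mice. Plasma sampled up to 8 h.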

[21] = biological target: Cytochrome P450 2C19 (Homo sapiens, UniProt P33261); test: Inhibition of CYP2C19; format: ADME
Chain of Cytochrome P450 2C19 (P33261 whole entry): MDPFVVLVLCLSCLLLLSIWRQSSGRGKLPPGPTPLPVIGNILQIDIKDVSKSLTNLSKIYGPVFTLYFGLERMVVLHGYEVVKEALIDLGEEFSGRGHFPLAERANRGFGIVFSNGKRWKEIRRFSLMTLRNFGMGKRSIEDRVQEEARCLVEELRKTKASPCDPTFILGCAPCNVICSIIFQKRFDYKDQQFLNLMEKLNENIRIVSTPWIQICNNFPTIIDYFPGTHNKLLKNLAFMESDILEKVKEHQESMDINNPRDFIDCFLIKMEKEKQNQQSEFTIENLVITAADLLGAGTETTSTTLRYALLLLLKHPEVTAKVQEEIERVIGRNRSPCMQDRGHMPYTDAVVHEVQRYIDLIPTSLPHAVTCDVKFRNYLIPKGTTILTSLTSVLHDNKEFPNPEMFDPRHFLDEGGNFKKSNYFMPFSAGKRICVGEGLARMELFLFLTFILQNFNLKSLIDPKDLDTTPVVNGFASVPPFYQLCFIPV

[22] = tested on: Mus musculus; test: Toxicity in C57BL/6J mouse assessed change in organ morphology up to 10 mg/kg, po QD for 7 days measured post last dose by autopsy; format: organism-based; parameters: dose 10 mg/kg, route oral; settings: in vivo, 168 h
[23] = Volume of distribution in C57BL/6J mouse at 5 mg/kg, iv up to 8 hrs; format: ADME, organism-based; parameters: dose 5 mg/kg, route intravenous; settings: in vivo; how it was run: as §4
[24] = Cmax in C57BL/6J mouse at 20 mg/kg, po up to 8 hrs; format: ADME, organism-based; parameters: dose 20 mg/kg, route oral; settings: in vivo; how it was run: as §3
[25] = tested on: Mus musculus; test: Toxicity in C57BL/6J mouse assessed change in size of […] at 3 to 10 mg/kg, po QD for 7 days measured post last dose; format: organism-based; parameters: dose 3-10 mg/kg, route oral; settings: in vivo, 168 h
[26] = tested on: Mus musculus; test: Inhibition of delta-(9)-desaturase in po dosed C57BL/6J mouse assessed as reduction in plasma desaturation index (C18:1/C18:0) QD for 7 days measured post last dose; format: functional, organism-based; how it was run: as §2
[27] = Clearance in C57BL/6J mouse at 5 mg/kg, iv up to 8 hrs; format: ADME, organism-based; parameters: dose 5 mg/kg, route intravenous; settings: in vivo; how it was run: as §4
[28] = Half life in C57BL/6J mouse at 20 mg/kg, po; format: ADME, organism-based; parameters: dose 20 mg/kg, route oral; settings: in vivo; how it was run: as §3
[29] = tested on: Mus musculus; test: Inhibition of delta-(9)-desaturase in C57BL/6J mouse assessed as reduction in plasma desaturation index (C18:1/C18:0) at 0.3 mg/kg, po QD for 7 days measured post last dose; format: functional; settings: 168 h; how it was run: as §2
[30] = tested on: Mus musculus; test: Toxicity in C57BL/6J mouse assessed change in size of Harderian gland at 3 to 10 mg/kg, po QD for 7 days measured post last dose; format: organism-based; parameters: dose 3-10 mg/kg, route oral; settings: in vivo, 168 h
[31] = Metabolic stability of the compound in mouse liver microsomes after 30 mins; format: ADME, Microsome; settings: read-out: Stability; how it was run: as §5

solubility [2]: < 0.5 µM
IC50 [3]: 0.06 nM
IC50 [4]: 0.03 nM
solubility [5]: 88 µM (≈ 44.7 µg/mL)
IC50 [6]: 0.03 nM
SMILES: FC(F)(F)c1cccc2c1CCC1(CCN(c3ccc(-c4nnc(Cc5cccnc5)o4)nn3)CC1)O2
ED50 [1]: 0.4 mg/kg

IC50 [3]: 10 nM
IC50 [4]: 27 nM
IC50 [7]: 76 nM
SMILES: O=C(NCCc1cccnc1)c1ccc(N2CCC3(CCc4ccccc4O3)CC2)nn1
ED50 [1]: 5 mg/kg

IC50 [10]: 3000 nM
Tmax [11]: 1.3 h
IC50 [12]: 27000 nM
half-life [13]: 0.4 h
remaining at 0.5 h [14]: 65%
solubility [2]: < 0.5 µM
IC50 [16]: 1600 nM
IC50 [3]: 2 nM
AUC(0-t) at 8 h [17]: 6800 ng·h/mL
IC50 [4]: 0.3 nM
IC50 [18]: 18000 nM
bioavailability [20]: > 95%
IC50 [21]: 14000 nM
Vd [23]: 1.3 L/kg
Cmax [24]: 2900 ng/mL
solubility [5]: > 100 µM
inhibition [26]: Dose-dependent effect
IC50 [7]: 0.7 nM
clearance [27]: 53 mL/min/kg
half-life [28]: 1 h
remaining at 0.5 h [31]: 51%
SMILES: Fc1cccc2c1CCC1(CCN(c3ccc(-c4nnc(Cc5cccnc5)o4)nn3)CC1)O2
inhibition in vivo at 10 mg/kg [8]: 66%
Activity [9]: Toxic
ED50 [1]: 0.6 mg/kg
Activity [15]: Non-toxic
inhibition [19]: Active
Activity [22]: Non-toxic
Activity [25]: Non-toxic
inhibition in vivo at 0.3 mg/kg [29]: 32%
Activity [30]: Non-toxic

IC50 [3]: 4 nM
IC50 [4]: 6 nM
IC50 [7]: 7 nM
SMILES: c1ccc2c(c1)CCC1(CCN(c3ccc(-c4nnc(Cc5ccncc5)o4)nn3)CC1)O2
ED50 [1]: 7 mg/kg
